Results on one compound are retold here after ChEMBL document CHEMBL4396897, “Potent 5-Cyano-6-phenyl-pyrimidin-Based Derivatives Targeting DCN1-UBE2M Interaction” (J Med Chem, 2019).

The target of series [1] is T1, NEDD8-activating enzyme E1 catalytic subunit (Homo sapiens) (UniProt Q8TBC4).
T1 sequence (whole entry): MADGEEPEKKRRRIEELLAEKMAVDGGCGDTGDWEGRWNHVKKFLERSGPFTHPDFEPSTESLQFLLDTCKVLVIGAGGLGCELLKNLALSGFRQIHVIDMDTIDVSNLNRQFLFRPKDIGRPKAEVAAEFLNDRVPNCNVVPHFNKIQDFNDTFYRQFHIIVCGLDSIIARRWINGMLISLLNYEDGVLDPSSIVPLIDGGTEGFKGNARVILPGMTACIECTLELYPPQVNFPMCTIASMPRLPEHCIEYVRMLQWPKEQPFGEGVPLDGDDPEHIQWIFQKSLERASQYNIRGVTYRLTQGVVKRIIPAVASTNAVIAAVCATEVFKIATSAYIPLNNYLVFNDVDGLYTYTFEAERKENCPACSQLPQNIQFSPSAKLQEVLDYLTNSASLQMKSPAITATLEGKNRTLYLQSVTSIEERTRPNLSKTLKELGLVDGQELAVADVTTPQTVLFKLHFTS
Briefly: Inhibition of NEDD8-activating enzyme E1C (unknown origin) assessed as effect on NEDD8/UBE2M complex formation up to 100 uM pre-incubated for 10 mins followed by Mg-ATP addition after 60 mins by SDS-PAGE analysis. The method in brief:
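Cell-free NEDD8~UBE2M formation: NEDD8 E1 mixed with NEDD8, UBE2M and compound (10 and 20µM reference inhibitor, or 1, 10 and 100µM test compound) in reaction buffer, 10 min at room temperature. Started with Mg-ATP, incubated 60 min at 37°C, then 1mM DTT and non-reducing loading buffer added. Resolved on 12% SDS-PAGE.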

Series [2] relates to NCI-H1975. Briefly: Effect on NQO1 accumulation in human NCI-H1975 cells transfected with DCN1 siRNA3 by densitometric method. The series is classed as functional, cell-based. A digest of the protocol: (§1)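 H1975 or PC9 cells seeded in 6-well plates for 16-24h, transfected with DCN1 siRNA#3 by lipofection, with or without compound, and collected three days later. Western blot for Cullin3, DCN1, NRF2, HO-1 and NQO1, with densitometry normalized to GAPDH. Three individual experiments, means ± SD.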

Series [3] concerns PC-3. Briefly: Antiproliferative activity against human PC3 after 72 hrs by MTT assay. The series is classed as functional, cell-based. The settings on record: PC-3, 72 h. The method in brief: (§2)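 MTT viability assay: cells seeded at 2~5×10^3 per well, exposed to serial dilutions of compound for 72h, then MTT (5 mg/mL in PBS) added for 4h at 37°C. Formazan dissolved in DMSO and read at 490nm. IC50 reported as mean ± SD of three independent experiments.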
(Tetrazolium assays rely on reduction of a dye to a coloured formazan, in cell work by metabolically active cells.)

In series [4] the test system is PC-9. The experiment in a line: Induction of apoptosis in human PC9 cells assessed as early apoptotic cells at 10 uM after 48 hrs by Annexin V-FITC/propidium iodide staining based flow cytometry (reference value: 1.36%). The series is classed as functional. The method in brief:
(§3)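 PC9 cells seeded in 6-well plates (1~2×10^6 cells/mL), incubated overnight, then exposed to 0, 2.5, 5 or 10µM compound for 48h. Harvested cells stained with Annexin-V-FITC/PI for 30 min and analysed by flow cytometry. Three individual experiments; means ± SD.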
On the technique in general: Flow cytometry measures light scatter and fluorescence of single cells or particles in a stream.

The target of series [5] is T2, DCN1-like protein 4 (Homo sapiens, UniProt Q92564).
T2 sequence (Q92564 whole entry): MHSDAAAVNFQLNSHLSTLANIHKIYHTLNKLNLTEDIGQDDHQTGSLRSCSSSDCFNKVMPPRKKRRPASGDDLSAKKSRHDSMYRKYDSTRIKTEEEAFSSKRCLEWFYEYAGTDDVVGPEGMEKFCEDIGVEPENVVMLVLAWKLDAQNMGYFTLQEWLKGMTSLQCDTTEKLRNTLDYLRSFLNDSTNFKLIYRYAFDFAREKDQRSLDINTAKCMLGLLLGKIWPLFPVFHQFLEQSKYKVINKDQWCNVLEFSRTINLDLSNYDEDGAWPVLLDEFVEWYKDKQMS
Briefly: Binding affinity to N-terminal GST tagged recombinant DCN4 (unknown origin) (102 to 292 residues) expressed in Escherichia coli BL21(DE3) assessed as reduction in DCN1/FAM-labelled N-terminal acetylated UBE2M (1 to 21 residues) protein-protein interaction after 30 mins by HTRF assay. A digest of the protocol: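 HTRF competition: 5nM GST-tagged DCN (1-5) and 5nM AcUBE2M1-21-biotin peptide, with streptavidin-XL665 and anti-GST cryptate, in 100mM phosphate buffer pH 6.5 with 0.02% Tween-20. Cocktail pre-incubated 30min at room temperature, compound added, then 30min more. Excitation 320nm, emission 615/665nm. Ki from three independent repeats, mean ± SD.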
(Time-resolved FRET reads energy transfer from a long-lived donor to a nearby acceptor.)

A short description of series [6]: Aqueous solubility of compound in pH 7.4 PBS sonicated for 30 mins followed by 24 hrs incubation under shaking condition by UV-Vis spectroscopy. The settings on record: buffer, pH 7.4, 24 h. The series is classed as physicochemical. A digest of the protocol:
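Compound powder added to phosphate buffer (PBS, pH 7.4) until a suspension formed. Sonicated 30 min in a water bath, then shaken 24 h at room temperature to reach equilibrium. Centrifuged, supernatant filtered through a 0.45µm membrane, and filtrate measured by UV spectroscopy against a PBS control.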

In series [7] the test system is ECa-109 cell line. The experiment in a line: Antiproliferative activity against human EC109 after 72 hrs by MTT assay. Format: functional, cell-based. The method in brief:
as §2

Series [8] has as its system PC-9. Briefly: Induction of apoptosis in human PC9 cells assessed as late apoptotic cells at 2.5 uM after 48 hrs by Annexin V-FITC/propidium iodide staining based flow cytometry (reference value: 1.57%). The series is classed as functional.
The subject of series [9] is PC-9. The experiment in a line: Effect on NQO1 accumulation in human PC9 cells transfected with DCN1 siRNA3 by densitometric method. The series is classed as functional, cell-based. The method in brief:
as §1

The subject of series [10] is A549. Briefly: Induction of apoptosis in human A549 cells assessed as necrotic cells at 10 uM after 48 hrs by Annexin V-FITC/propidium iodide staining based flow cytometry (reference value: 0.88%). Format: functional.
Series [11] deals with NCI-H1975. The experiment in a line: Induction of apoptosis in human NCI-NCI-H1975 cells after 48 hrs by Annexin V-FITC/propidium iodide staining based flow cytometry. Format: functional, cell-based.
Series [12] concerns PC-9. The experiment in a line: Induction of apoptosis in human PC9 cells assessed as early apoptotic cells at 2.5 uM after 48 hrs by Annexin V-FITC/propidium iodide staining based flow cytometry (reference value: 1.36%). The series is classed as functional. A digest of the protocol: as §3
In series [13] the test system is PC-9. The experiment in a line: Induction of apoptosis in human PC9 cells assessed as necrotic cells at 5 uM after 48 hrs by Annexin V-FITC/propidium iodide staining based flow cytometry (reference value: 1.34%). Format: functional. A digest of the protocol:
as §3

In series [14] the test system is PC-9. Briefly: Induction of apoptosis in human PC9 cells assessed as late apoptotic cells at 10 uM after 48 hrs by Annexin V-FITC/propidium iodide staining based flow cytometry (reference value: 1.57%). Format: functional.
In series [15] the test system is PC-9. The experiment in a line: Antiproliferative activity against human PC9 by MTT assay. The series is classed as functional, cell-based. The method in brief: as §2
Series [16] deals with DCN1-like protein 1 (Homo sapiens, UniProt Q96GG9).
DCN1-like protein 1, sequence (Q96GG9 whole entry, looked up): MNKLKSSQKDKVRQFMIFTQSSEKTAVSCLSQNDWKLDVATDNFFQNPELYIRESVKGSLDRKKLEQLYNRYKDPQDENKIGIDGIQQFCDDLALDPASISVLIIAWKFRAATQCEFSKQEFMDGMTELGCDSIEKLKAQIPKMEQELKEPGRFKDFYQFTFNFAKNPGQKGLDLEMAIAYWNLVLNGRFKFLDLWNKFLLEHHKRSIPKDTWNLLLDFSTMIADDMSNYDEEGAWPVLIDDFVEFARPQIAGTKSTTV
In series [17] the test system is A549. Briefly: Induction of apoptosis in human A549 cells assessed as viable cells at 5 uM after 48 hrs by Annexin V-FITC/propidium iodide staining based flow cytometry (reference value: 92.9%). Format: functional. The settings on record: A549, 48 h, read-out: Activity.
Series [18] relates to PC-9. The experiment in a line: Induction of apoptosis in human PC9 cells after 48 hrs by Annexin V-FITC/propidium iodide staining based flow cytometry. The series is classed as functional, cell-based. The method in brief:
as §3

Calls of active or inactive are those of the source. The rule behind the calls is not given here.

`C#CCSc1nc(Sc2nccs2)c(C#N)c(-c2ccc(C)cc2)n1`: in [1], the inhibition entry is “inactive”. Besides, the outcome in series [2] and in series [9] was inactive. The results for the concentration for half-maximal inhibition (IC50) in series [3] and in series [15] were 1620 nM and 1110 nM, respectively. For the same compound, the Activity in [4] is 1.97%; in series [8], 10.2%; in series [10], 0.72%; in series [11] it was “Dose-dependent effect”; in series [12], 0.64%; in [13], 5.29%. For the same compound, the figures for the Activity in [14], in series [15] (TDE = time-dependent effect) and in series [18] were 57.2%, “Tde” and “Dose-dependent effect”, respectively. In addition, the Ki (as a rule, a measure of affinity in units of concentration, obtained from inhibition or displacement) in series [5] worked out at 807 nM. The solubility entry in [6] is “Soluble”. Moreover, in series [7], the result was Active. For the same compound, the thermal shift (ΔTm) (commonly the shift of the melting midpoint relative to a reference) in series [16] turned out to be 7 °C. Besides, the viability at 5 µM in series [17] amounted to 52.6%.
